From PubChem
Autophagy HCS: alters autophagy in cells; MEF GFP-LC3 puncta imaging; test concentration mostly 10 µM; 190,000 tested, 0.98% active; AID 463193; calls only at 10 µM (by protocol);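 active means percentage of spot-positive cells more than 3 SD above its plate mean, without a fluorescence outlier flag or 80% toxicity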;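 further: spot-positive cell cutoff set from DMSO-treated cells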
Dynein transport: dynein cargo transport inhibition; 220,000 tested, 0.47% active; z-score, hits read low; AID 1381; 3617.4 mouse cells, GR-EGFP nuclear translocation imaging; test concentration mostly 20 µM; stimulated with dexamethasone, 1 µM; hits give low values;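 active means plate z-score of nuclear minus cytoplasmic receptor signal below a set negative limit, without overly bright fluorescence or cell loss, cut at about -3.5 in these data, passing the limit was not always enough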;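 further: z-score of nuclear minus cytoplasmic ring GR-EGFP intensity difference per well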
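Buffer or medium: tet-free, stripped-serum medium; Also added: dexamethasone, 1.0 µM final; Technique: high-content fluorescence imaging after fixation; Times: 48 h induction, 1 h compound, 30 min dex at 37 °C; Read-out: per-cell GR-EGFP intensity, nucleus versus surrounding cytoplasmic ring, well-averaged.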
TNF necrop inh: inhibitors of TNF-alpha induced necroptosis in Jurkat FADD-/- cells. Jurkat FADD-/- TNF necroptosis rescue, ATP luminescence, 24 h; 0 = TNF only, 100 = no-TNF cells. activation (protection from cell death), % at 10 µM. 220,000 tested, 0.068% active;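 active means activation, meaning protection from cell death, of at least 50% relative to plate controls; inactive means activation below 50%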;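 further: necroptosis triggered by 40 ng/mL TNF-alpha added together with compound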
MDM2 E3 inh: inhibitors of human Mdm2 E3 ubiquitin ligase. Q00987. signal enhancement, % at 5 µM. AID 1230. 210,000 tested, 0.11% active. cell-based MDM2 ubiquitination luciferase reporter, 2 h; 0 = plate control, 100 = twice control, blank-subtracted;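 active means signal enhancement of 30% or more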;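 further: luminescence tracks abundance of the self-degrading MDM2-luciferase fusion protein; higher signal means inhibition of MDM2 E3 ligase activity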
Target sequence (Q00987 whole entry, looked up, the tested form may be a part): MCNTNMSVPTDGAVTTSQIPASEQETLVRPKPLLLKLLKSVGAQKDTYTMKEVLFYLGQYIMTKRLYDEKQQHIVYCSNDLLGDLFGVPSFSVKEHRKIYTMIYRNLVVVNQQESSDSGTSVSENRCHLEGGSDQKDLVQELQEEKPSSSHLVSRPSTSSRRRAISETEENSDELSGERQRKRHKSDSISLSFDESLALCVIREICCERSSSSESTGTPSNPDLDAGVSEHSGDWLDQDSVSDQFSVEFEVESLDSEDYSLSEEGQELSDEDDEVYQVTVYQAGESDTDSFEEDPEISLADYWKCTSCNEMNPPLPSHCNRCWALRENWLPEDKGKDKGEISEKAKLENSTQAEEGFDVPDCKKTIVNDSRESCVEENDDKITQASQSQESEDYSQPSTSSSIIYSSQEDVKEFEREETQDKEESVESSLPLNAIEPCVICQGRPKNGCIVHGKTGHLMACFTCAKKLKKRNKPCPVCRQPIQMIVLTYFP
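Assay system: stable mammalian line carrying autodegrading MDM2–luciferase fusion reporter; amount: 2000 cells seeded into each well; buffer or medium: DMEM; benchmarks: plate control and blank wells; signal: luciferase luminescence; timing: 2 h compound exposure at 37 °C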
zVAD death inh: L929 zVAD cell death inhibition; 220,000 tested, 0.38% active; AID 1377; L929 zVAD necroptosis rescue, ATP luminescence, 24 h; with zVAD 60 µM; viability rescue, % at 10 µM;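 active means activation, scaled between plate controls, above about 75%, limit read from the data; inactive means activation under that limit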;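 further: 0% = zVAD with DMSO and 100% = DMSO alone without zVAD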
Numbers without * were called inactive; i = inactive; x = no result shown; + = active, no number. Compounds with a hit are over-represented: about 1.8% of the library has one in this group of screens.

SMILES	Autophagy HCS	Dynein transport	TNF necrop inh	MDM2 E3 inh	zVAD death inh
COc1cccc2cc(-c3cn4ccc(C)cc4n3)c(=O)oc12	i	-0.1	-2	x	-1
c1ccc(-n2cnnc2SCc2nc3ccccc3s2)cc1	+	-0.4	-5	-10	0
CN=c1scc(-c2ccccc2F)n1/N=C/c1ccc(O)c(O)c1O	i	-0.3	-9	-54	-1
CCOC(=O)CSc1cccc2cccnc12	+	-0.69	-1	-12	1
Cc1nnc(Sc2cc(C(=O)NCc3ccco3)c3ccccc3n2)s1	i	-0.56	0	-13	97*
COc1ccc(C(F)(F)F)cc1N/C=C/c1nnnn1-c1ccc2ccccc2c1	x	0.65	1	0	1
N#Cc1c(N)nc2c(c1-c1ccccc1)CCCC2	i	-0.21	-1	-15	0
CCOc1ccc(NC(=S)NNC(=S)Nc2cccc(C(F)(F)F)c2)cc1	x	-0.88	3	-3	74
Nc1ncnc(Sc2ccccc2)c1[N+](=O)[O-]	i	-0.84	13	4	2
Cc1ccc(C(C[N+](=O)[O-])c2c(-c3ccccc3O)[nH][nH]c2=O)cc1 (stereo unspecified)	i	-2.1	0	8	0
N#CC(c1nc2ccccc2nc1OCCO)S(=O)(=O)c1ccccc1 (stereo unspecified)	x	-0.67	4	-7	4
COc1cc(NC(=O)c2cccc(Cl)c2)ccc1NC(=O)c1cccs1	+	0.95	4	-4	9
O=C(Nc1ncc(Cc2ccccc2)s1)C1COc2ccccc2O1 (stereo unspecified)	i	0.56	55*	-15	0
CC1CCCN(Cc2c(O)ccc3c4c(c(=O)oc23)CCCC4)C1 (stereo unspecified)	x	0.088	0	-5	-1
CSc1nn2cc(CCN3CCOCC3)c(-c3ccc(F)cc3)nc2c1C#N	+	2.9	1	2	-1
O=C(CO/N=C/c1ccc(OC(F)F)cc1)NC1CCCC1	i	-0.74	1	x	1
O=C1c2ccccc2-c2onc3ccc(Oc4ccccc4)c1c23	+	-0.9	-18	20	14
c1ccc(-c2cc3ccccc3nc2N2CCCC2)cc1	i	0.15	-5	4	0
COc1ccc(NS(=O)(=O)c2cc([N+](=O)[O-])ccc2N/N=C\c2c(C)[nH]c3ccccc23)cc1	+	-0.18	-3	-7	-1
COc1ccc(OC)c(N2CC(O)=C(c3nc4ccccc4s3)C2=N)c1	i	0.52	0	-6	3
CCOc1ccc(CC(=NCCc2ccccc2)C2=C(O)CC(C)(C)CC2=O)cc1OCC	i	0.16	5	x	-1
COc1ccc(-n2nnnc2-c2ccccc2)cc1	+	0.079	-7	1	-1
Cc1ccc(C(=O)NN2C(=O)/C(=C/c3cccn3C)SC2=S)cc1	i	-0.6	3	30*	0
COc1cc2c(cc1OC)C1=CC(=O)C(=O)N1C(C)(C)C2	+	-0.92	0	-6	22
Cc1ccccc1-n1ccnc1SCC(=O)NCc1ccco1	i	0.056	1	-2	3
SMILES	Autophagy HCS	Dynein transport	TNF necrop inh	MDM2 E3 inh	zVAD death inh
Clc1ccc(/C=N/c2c(-c3ccc(Cl)cc3)nc3n2CCS3)cc1	+	0.16	-4	-17	0
C(=C\c1ccccn1)/c1ccccn1	x	0.84	1	-2	1
CC1=C(C#N)c2nc(N)c(C#N)c(C)c2/C1=C\c1ccc(C)cc1	+	1.8	-11	-8	0
N#C/C(=C\c1ccc(/C=C(/C#N)c2nn(CCO)c(N)c2C#N)cc1)c1nn(CCO)c(N)c1C#N	+	-0.28	-1	-24	1
N#Cc1c(N2CCCC2)ccc(Br)c1Cl	x	0.79	1	-21	0
O=C(Nc1nc2ccccc2n1CCN1CCOCC1)c1ccc(COc2ccccc2Br)o1	i	1.8	-1	-15	-1
O=C(COc1cccc(NC(=O)c2cccs2)c1)c1ccc(F)cc1	i	0.76	6	-18	4
N#Cc1cnn2c3c(cnc12)C(=O)N1CCc2ccccc2C1C3 (stereo unspecified)	i	-0.23	0	-4	2
Cc1cc(C)nc(N/N=C/c2cc(Br)ccc2O)n1	x	-0.14	-5	-10	2
Cc1ccc(Cc2cnc(NC(=O)/C(C#N)=C/c3ccc(-c4ccccc4[N+](=O)[O-])o3)s2)cc1	+	-0.57	0	-13	1
CCN(CCNC(=O)C1CCN(Cc2nc(-c3ccc(Cl)cc3)oc2C)CC1)c1ccccc1	+	4	-13	-25	1
CN(CCn1ccnc1)Cc1cn(-c2ccccc2)nc1-c1ccc2c(c1)OCO2	i	-0.18	2	-3	0
NNc1nc2sc3c(c2c(=O)n1Cc1ccccc1)CCC3	x	-0.73	90*	-8	3
Nc1nnc(CSc2ccc(Cl)cc2)s1	i	-1.3	23	14	104*
COCCn1nnnc1C(c1ccccc1OC)N1CCN(c2ccccc2)CC1 (stereo unspecified)	+	3.3	-2	5	-1
Cc1cc(C(=O)NNc2c(Cl)cccc2Cl)n(C(C)(C)C)n1	x	-0.36	1	-14	0
C/C(=N\NC(=O)c1c(-c2ccccc2Cl)noc1C)c1cccc(NC(=O)C(C)C)c1	i	-0.25	3	-8	1
O=C(Nc1ccc([N+](=O)[O-])cc1)Nc1ccc(OC(F)F)c(Cl)c1	+	0.67	1	-15	5
CC(C)(C)OC(=O)N[C@@H](Cc1ccccc1)c1nnc(S(=O)(=O)Cc2ccccc2)o1	i	-4.3*	-16	-9	-1
Cc1cc(C)c2cc3c(N)c(C(=O)Nc4c(C)[nH]c(=O)[nH]c4=O)sc3nc2c1	+	-0.87	1	-11	3
CC(=O)Nc1nc(SCC(=O)Nc2nnc(C)s2)[nH]c(=O)c1NC(=O)c1cccs1	i	1.7	0	-81	0
C/C=N\NC(=O)CNC(=O)CNC(=O)c1ccccc1	i	-0.58	0	2	3
Oc1ccc(Cl)cc1C1=Nc2ccccc2N=C(c2ccco2)C1	+	-0.9	-4	-5	0
Cc1nnc(NC(=O)C2COc3ccccc3O2)s1 (stereo unspecified)	i	2.4	38	1	3
c1ccc2c(c1)OCC(c1csc3ncnc(N4CCCCC4)c13)O2 (stereo unspecified)	i	-0.84	-1	0	-1
CN(C)CCNc1oc(COc2ccc(-c3ccccc3)cc2)nc1C#N	+	3	-9	5	5
